# Experimental data reported in publication PMC11128822 (Heliyon, 2024).
# Read-outs that look alike come from different tables or passages of the source.
# What was measured:
# SARS-CoV-2 [1] = assay: microbe, parasite or virus in culture; assay type: cell-based, human; settings: for viral infectious titres at the apical side of HAE vs virus control: D2 to D4
# SARS-CoV-2 [2] = assay type: cell-based, human; settings: D2 to D4
# SARS-CoV-2 [3] = assay type: in vivo, Syrian hamsters; settings: for reduction of lung infectious viral titers vs untreated: 300 mg/kg/day BID oral, D3
# SARS-CoV-2 [4] = assay type: in vivo, Syrian hamsters
# SARS-CoV-2 [5] = assay type: in vivo, Syrian hamsters; settings: 150, 300, 400 mg/kg/day BID, from D0, D3
# cytokines in lungs = assay: Expression level of seven cytokines in lungs; assay type: in vivo, Syrian hamsters; settings: 300 mg/kg/day BID from D0, D5
# SARS-CoV-2 [6] = assay: Lung histology of infected hamsters; assay type: in vivo, Syrian hamsters
# Outline: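 Infected hamsters were dosed every 12 h from the time of infection. MOV was given by oral gavage under isoflurane in water with 10 % PEG400 and 2.5 % Kolliphor EL. FAV was given intraperitoneally to awake animals. Euthanasia was on D5. Lungs were collected after intratracheal instillation of 4 % formaldehyde, fixed 72 h at room temperature and paraffin-embedded. Lesions were graded semi-quantitatively (up to 4 = severe), and scores were summed.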
# SARS-CoV-2 genome [7] = assay type: in vivo, Syrian hamsters; settings: hamster lungs
# SARS-CoV-2 genome [8] = assay: Sequence analysis of the full-length viral genome in HAE supernatants; assay type: cell-based, human
# COVID-19 [9] = settings: phase 3 MOVE OUT trial; cited from earlier work
# COVID-19 [10] = settings: PANORAMIC trial, cited from earlier work
# [11] = Molnupiravir pharmacokinetics: NHC trough concentration in plasma and lung; assay type: in vivo, Syrian hamsters
# Outline: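 MOV was given by oral gavage every 12 h, with the first dose at infection (D0), 12 h before (D-1) or 12 h after (D1). Hamsters were euthanised 15 h after the last dose on D3, giving trough values. Samples were EDTA plasma and lung lobes homogenised in 0.9 % NaCl. NHC was extracted with acetonitrile and quantified by UPLC-MS/MS (LLOQ 5 ng/mL). The partition coefficient was the lung:plasma concentration ratio.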
smiles,measurement,setting,value
"CCC(CC)COC(=O)[C@H](C)N[P@](=O)(OC[C@H]1O[C@@](C#N)(c2ccc3c(N)ncnn23)[C@H](O)[C@@H]1O)Oc1ccccc1 [RDV, Remdesivir]",infectious titres in HAE,"SARS-CoV-2 [1]; 10 μM, positive control",significantly reduced
"CC(C)C(=O)OC[C@H]1O[C@@H](n2ccc(NO)nc2=O)[C@H](O)[C@@H]1O [MOV, molnupiravir]",viral infectious titres at the apical side of HAE vs virus control,SARS-CoV-2 [1]; 0.3 μM,significant decrease in infectious titres was observed only at D3
same,viral infectious titres at the apical side of HAE vs virus control,SARS-CoV-2 [1]; 1 μM,Significant decrease
same,viral infectious titres at the apical side of HAE vs virus control,SARS-CoV-2 [1]; 3 μM,Significant decrease
same,IC50,"SARS-CoV-2 [1]; Severe acute respiratory syndrome coronavirus 2, in Homo sapiens",1000 nM
same,viral RNA yields at the apical side of HAE vs virus control,SARS-CoV-2 [2]; 0.3 μM,no significant reduction
same,viral RNA yields at the apical side of HAE vs virus control,SARS-CoV-2 [2]; 1 μM,significant reduction was observed at D3 and D4
same,viral RNA yields at the apical side of HAE vs virus control,SARS-CoV-2 [2]; 3 μM,significant decrease
same,infectious titers in clarified lung homogenates vs untreated animals,"SARS-CoV-2 [3]; 150, 300 and 400 mg/kg/day BID oral, from D0, lungs at D3",significantly lower
same,lung particle-to-infectious unit ratio vs untreated,"SARS-CoV-2 [3]; dose assessment experiment, 150-400 mg/kg/day BID",No significant differences
same,reduction of lung infectious viral titers vs untreated,SARS-CoV-2 [3]; pre-emptive (D0),1.03 log10
same,lung particles to infectious unit ratio vs control,"SARS-CoV-2 [3]; preventive (D-1), 300 mg/kg/day BID",significant elevation
same,reduction of lung infectious viral titers vs untreated,SARS-CoV-2 [3]; preventive (D-1),1.12 log10
same,viral RNA yields in lungs vs control group,"SARS-CoV-2 [4]; 300 mg/kg/day BID, three treated groups (D-1, D0, D1)",did not differ significantly
same,viral RNA yields in lungs vs untreated animals,"SARS-CoV-2 [4]; 150 or 400 mg/kg/day BID oral, from D0, D3",significant lower
same,RNA viral yields in nasal washes vs untreated animals,SARS-CoV-2 [5],no significant differences
same,expression of IL10 in lungs vs vehicle group,cytokines in lungs,reduction was not significant
same,expression of TNF in lungs vs vehicle group,cytokines in lungs,reduction was not significant
same,expression of cytokine CCl5 in lungs vs vehicle group,cytokines in lungs,significantly decrease
same,expression of cytokine CxCl10 in lungs vs vehicle group,cytokines in lungs,significantly decrease
same,cumulative pathological scores vs untreated group,"SARS-CoV-2 [6]; MOV 300 mg/kg/day BID from D0, lungs at D5",no significant difference
same,G to A MVs vs untreated group,SARS-CoV-2 genome [7]; 300 mg/kg/day BID,significant increase
same,mean frequency of transitions-type MVs vs untreated,SARS-CoV-2 genome [7]; 300 mg/kg/day BID,"higher in the treated group compared to the untreated group, but not significantly"
same,number of MVs with a frequency greater than 10 % vs untreated,SARS-CoV-2 genome [7]; 300 mg/kg/day BID,significant higher number
same,mean number of MVs per genome,SARS-CoV-2 genome [7]; 300 mg/kg/day BID from D0,29.5
same,average number of MVs per genome,SARS-CoV-2 genome [8]; 0.3 μM,20
same,mean frequency of transition-type MVs,SARS-CoV-2 genome [8]; 0.3 μM,0.81
same,average number of MVs per genome,SARS-CoV-2 genome [8]; 1 μM,88
same,mean frequency of transition-type MVs,SARS-CoV-2 genome [8]; 1 μM,0.97
same,average number of MVs per genome,SARS-CoV-2 genome [8]; 3 μM,18.3
same,mean frequency of transition-type MVs,SARS-CoV-2 genome [8]; 3 μM,0.89
same,"increase of type C to U-MVs, exposed vs non-exposed HAE",SARS-CoV-2 genome [8]; pooled analysis,significance found
same,efficacy in reducing the risk of hospitalisation or death,COVID-19 [9],modest efficacy
same,time to recovery,COVID-19 [10],reduced time to recovery
same,viral load,COVID-19 [10],reduced viral load
same,reduction in the risk of hospitalisation or death,COVID-19 [10]; vaccinated patients,no reduction
"O=c1nc(NO)ccn1[C@@H]1O[C@H](CO)[C@@H](O)[C@H]1O [NHC, β-D N4-hydroxycytidine]","NHC concentration in lung, 400 mg/kg/day BID compared to 150 mg/kg/day BID",[11]; 15 h after last intake,significantly higher
same,NHC plasma trough concentrations,"[11]; 15 h after last intake, MOV 150, 300, 400 mg/kg/day BID oral",comparable between doses
same,lung and plasma NHC trough concentrations between treatment strategies,"[11]; MOV 300 mg/kg/day BID from D-1, D0 or D1",no difference
same,Lung partition coefficients (ratio of lung over plasma concentrations),"[11]; dose assessment experiment, all doses",above 1
same,pulmonary partition coefficient,"[11]; therapeutic strategies experiment, 300 mg/kg/day BID",above 1
"NC(=O)c1nc(F)c[nH]c1=O [FAV, Favipiravir]",cumulative pathological scores vs untreated group,"SARS-CoV-2 [6]; FAV intraperitoneally 925 mg/kg/day BID, lungs at D5",significantly different score
